Experimental data as given in the M2OR odorant receptor database.

molecular target: T1, OR8D1 (Homo sapiens) (UniProt Q8WZ84); conditions: stereoisomer not certain
T1 sequence (whole entry): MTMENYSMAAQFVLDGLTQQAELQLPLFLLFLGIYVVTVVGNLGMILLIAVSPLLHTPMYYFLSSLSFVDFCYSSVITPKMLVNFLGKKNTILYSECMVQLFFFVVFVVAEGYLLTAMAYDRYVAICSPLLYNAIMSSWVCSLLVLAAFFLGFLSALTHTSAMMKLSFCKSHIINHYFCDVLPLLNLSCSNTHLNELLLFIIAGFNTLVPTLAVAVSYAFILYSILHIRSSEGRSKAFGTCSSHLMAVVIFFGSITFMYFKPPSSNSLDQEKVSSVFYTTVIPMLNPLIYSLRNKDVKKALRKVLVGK
Method in brief: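 Each receptor–molecule pair is labelled responsive or non-responsive (inactive) according to whether the original authors judged the measured signal statistically different from baseline. The data were taken from the main text and supplementary material of published papers and checked for typos and inconsistencies. Assay methods differed by source, with transient luciferase assays in mammalian cell lines being common.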
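Also: active if original authors judged signal statistically different from baseline.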

Odorant receptor agonist call, inactive:
CCOC(C)=O
CCC(C)CO (configuration not stated)
OCC=Cc1ccccc1
CCCCCCCC(=O)[O-].[H+]
SCc1cccs1
CCCSSCCC
CCC=CCCC=CC=O
CC=CC(=O)C1=C(C)CCCC1(C)C
CCCCCCO
Cc1occc1S
CCCCCc1ccccn1
CCC(=O)C(C)=O
CCOC(=O)c1ccccc1
COC(=O)C=Cc1ccccc1
C=CC(=O)CCCCC
CCCCCCCCC1CCC(=O)O1 (configuration not stated)
CC(=O)OCC=Cc1ccccc1
CCC=CCCOC(C)=O
CC1=CCC2CC1C2(C)C (configuration not stated)
CCCCCCCCC=CC=O
CC=Cc1ccc(OC)cc1
COc1ccc2ccc(=O)oc2c1
CCCCCCCC(C)=O
COc1nccnc1C(C)C
CCCCC1OC(=O)CC1C (configuration not stated)
CCCCC=CC=CC=O
C=CC(=O)CC
CCCCCCCCCC(=O)[O-].[H+]
COC1=C(C)OC(C)C1=O (configuration not stated)
COCCC(C)(C)S
CC(C)c1ccc(C=O)cc1
CCCCCCCC1CCCC(=O)O1 (configuration not stated)
CCOC(=O)CCC(C)C
C=Cc1ccc(O)cc1
CCOC(=O)CCSC
CC(=O)OCCc1ccccc1
CCC=CCC=O
